ChEMBL document CHEMBL1122302, “2-Benzazepines. 2. Thiazolo[5,4-d][2]benzazepines” (J Med Chem, 1983)

Columns and labels:
[1] = Prevention of metrazole induced convulsions in the antimetrazole test.; assay type: functional; conditions: Mus musculus
Summary of the method: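 Test compound given as a suspension in 5% acacia to three male CF-1 animals per dose level; metrazole 70 mg/kg iv 1 h later.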

[2] = molecular target: GABA-A receptor; anion channel; assay: In vitro displacement of [3H]diazepam from GABA-A benzodiazepine receptor; assay type: protein-complex assay

**Q.** With `Nc1nc2c(s1)CN=C(c1ccccc1F)c1cc(Cl)ccc1-2` as the compound, how does the ED50 [1] read?
**A.** 7.7 mg/kg

**Q.** And the IC50 [2]?
**A.** 2.8 nM

**Q.** With `CN1C(=O)CN=C(c2ccccc2)c2cc(Cl)ccc21` [DIAZEPAM] as the compound, how does the ED50 [1] read?
**A.** 1 mg/kg

**Q.** What does the source list for `Nc1nc2c(s1)CN=C(c1ccccc1Cl)c1cc(Cl)ccc1-2`?
**A.** ED50 [1]: 9.3 mg/kg; IC50 [2]: 1.6 nM

**Q.** For `Cc1nc2c(s1)CN=C(c1ccccc1)c1cc(Cl)ccc1-2`, which ED50 [1] is on record?
**A.** 63 mg/kg

**Q.** What about the IC50 [2] of the same compound?
**A.** 32 nM

**Q.** With `Cc1nc2c(s1)CN=C(c1ccccc1Cl)c1cc(Cl)ccc1-2` as the compound, how does the ED50 [1] read?
**A.** 50 mg/kg

**Q.** And the IC50 [2]?
**A.** 4.1 nM

**Q.** Which results are given for `Nc1nc2c(s1)CN=C(c1ccccc1)c1cc(Cl)ccc1-2`?
**A.** ED50 [1]: 7.4 mg/kg; IC50 [2]: 10.5 nM

**Q.** Which results are given for `Cc1nc2c(s1)CN=C(c1ccccc1F)c1cc(Cl)ccc1-2`?
**A.** ED50 [1]: 30 mg/kg; IC50 [2]: 7.8 nM
